TAAR1 antag: antagonists of human TAAR1; Q96RJ0; inhibition, % at 3 µM; CHO RD-HGA16 TAAR1, Fluo-8 calcium fluorescence, antagonist; 360,000 compounds, 1.5% hits; AID 624466;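 active = inhibition above a per-plate cutoff, the mean inhibition of test compounds on that plate plus 3 SD, cut at about 49% in these data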
Target sequence (Q96RJ0 whole entry, looked up): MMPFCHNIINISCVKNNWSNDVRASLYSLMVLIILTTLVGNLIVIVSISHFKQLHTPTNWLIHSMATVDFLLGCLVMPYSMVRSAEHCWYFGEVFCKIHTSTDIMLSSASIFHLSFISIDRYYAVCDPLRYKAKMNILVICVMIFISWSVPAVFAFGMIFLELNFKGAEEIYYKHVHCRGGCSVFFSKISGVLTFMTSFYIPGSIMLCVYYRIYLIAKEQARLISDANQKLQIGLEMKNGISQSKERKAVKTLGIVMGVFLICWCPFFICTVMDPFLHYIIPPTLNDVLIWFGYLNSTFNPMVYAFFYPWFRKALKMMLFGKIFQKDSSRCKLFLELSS
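Material: RD-HGA16 CHO cells with stable hTAAR1 and Gα16; Dosing: single nominal final test compound concentration of 3 µM; Schedule: seeding 17-24 h prior, 75-min 37 °C, 30-min RT dye loading; Detection: kinetic Fluo-8 calcium fluorescence measurement; Measure: % inhibition from peak post-agonist over basal fluorescence ratio; Benchmarks: vehicle and agonist controls.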
OX1R antag-1: OX1R (human) antagonism. O43613. OX1R-expressing cells, FRET antagonist read-out. inhibition, % at 6.6 µM. 330,000 compounds, 1.8% hits. AID 485270; in the data active = inhibition mostly above about 38%, no sharp cut-off; inactive = mostly below about 40%
TAAR1 agonist: human TAAR1 agonism; activation, % at 3 µM; CHO RD-HGA16 TAAR1, Fluo-8 calcium fluorescence; vehicle wells 0%, saturating PEA agonist 100%; Q96RJ0; 360,000 compounds, 0.99% hits;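 active = activation above the mean activation of all test compounds in the run plus 3 SD, cut at about 38% in these data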
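Signal – calcium-sensitive Fluo-8 signal, excitation 470-495, emission 515-575 nm · System – RD-HGA16 (CHO) cells co-expressing Gα16 and hTAAR1 · Incubation – 17-24 h seeding, 75 min 37 °C dye, 30 min RT · Compound dosing – 3 µM single concentration · Repeats – no replicates (n 1)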
CHO parental Ca: signal in parental CHO cells, OX1R antagonist counter-screen; parental CHO-K1, ATP-induced calcium, Fluo-8 fluorescence; inhibition, % at 5.6 µM; 330,000 compounds, 0.63% hits; AID 463079;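 active = inhibition above that plate's mean sample inhibition plus 3 SD, cut at about 26% in these data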
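Assay system: untransfected parental CHO cell line. Also added: ATP agonist challenge. Dosing: one dose, 5.6 µM nominal. Measured by: Fluo-8 fluorescence. Read-out: % inhibition. Benchmarks: ATP wells versus no-ATP DMSO wells. Repeats: no replicates.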
GPR7 antag: antagonists of human GPR7 (neuropeptides B/W receptor 1); P48145; GPR7-expressing cells, fluorescence antagonist assay; inhibition, % at 4.4 µM; 290,000 compounds, 1.1% hits; AID 1861; in the data active = inhibition above about 16%, passing the limit was not always enough;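 note: cells stimulated with the agonist NPW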
Target sequence (P48145 whole entry, looked up): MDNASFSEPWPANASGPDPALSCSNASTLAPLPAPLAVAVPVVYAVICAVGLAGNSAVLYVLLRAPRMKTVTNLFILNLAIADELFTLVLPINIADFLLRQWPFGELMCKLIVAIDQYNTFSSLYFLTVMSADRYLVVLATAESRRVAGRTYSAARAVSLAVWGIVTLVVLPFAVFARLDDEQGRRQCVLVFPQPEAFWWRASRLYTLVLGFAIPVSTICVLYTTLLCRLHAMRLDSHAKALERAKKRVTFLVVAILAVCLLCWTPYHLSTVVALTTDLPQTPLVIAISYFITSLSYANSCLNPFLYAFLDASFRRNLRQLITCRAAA
OX1R antag-2: antagonists of human orexin 1 receptor | 330,000 compounds, 0.43% hits | O43613 | inhibition, % at 5 µM | CHO/OX1R cells, Fluo-8 calcium fluorescence, orexin A | AID 434989;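 active = inhibition above its plate's threshold, mean inhibition of all tested compounds on the plate plus 3 SD, cut at about 37% in these data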
GPR7 antag conf: confirmation of human GPR7 antagonists. shares compounds with GPR7 antag. GPR7-expressing cells, calcium fluorescence antagonist mode. inhibition, % at 4.4 µM. 2,400 compounds, 52% hits; in the data active = inhibition above about 24%;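 note: stimulated with the GPR7 agonist NPW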
MCHR1 antag: MCHR1 (human) antagonism in GPR7 counter-screen; shares compounds with GPR7 antag; MCHR1-expressing cells, fluorescence antagonist assay; inhibition, % at 4.4 µM; 2,400 compounds, 62% hits; AID 2148; in the data active = inhibition above about 22%
Hits are given with their value; i = inactive; nt = no result shown; ! = repeats disagree. Sampled rows, rich in hits. Any-hit rate of the full collection: about 4.5%.

SMILES | TAAR1 antag | OX1R antag-1 | TAAR1 agonist | CHO parental Ca | GPR7 antag | OX1R antag-2 | GPR7 antag conf | MCHR1 antag
NS(=O)(=O)c1ccc2nc(NC(=O)Nc3ccc(F)cc3)sc2c1 | i | i | i | i | 33.8 | i | 50.0 | i
O=C(CSc1ccc(-c2ccc3c(c2)OCO3)nn1)Nc1nccs1 | i | i | i | i | i | i | nt | nt
O=C(CNC(=O)c1cccc(Cl)c1)N/N=C/c1cccnc1 | i | i | i | i | i | i | nt | nt
Cc1cc(C)c(CSc2ncc(-c3ccc([N+](=O)[O-])cc3)[nH]2)c(C)c1 | 60 | 91 | i | 40 | 42 | 40 | 68 | 83
CCC(C)c1ccc(OCC(=O)Nc2ccc3c(c2)C(=O)NC3=O)cc1 (stereo unspecified) | i | i | i | i | 30.3 | i | 39.8 | 67.0
Oc1ccc(Cl)cc1CNCc1cccc2ccccc12 | i | i | i | i | nt | i | nt | nt
CCc1nc(NCC2CC2)c2nnn(Cc3ccccc3)c2n1 | i | nt | i | nt | nt | nt | nt | nt
Cc1ccc(Cl)cc1N1CCN(CC(=O)Nc2ccc(CN3CCCCC3)cc2)CC1 | i | i | 52 | i | 24 | i | 28 | 56
O=C(Nc1cccc(F)c1)NC1(C(=O)NCC2CCCO2)CCCCC1 (stereo unspecified) | i | i | i | i | i | i | nt | nt
N#Cc1cccc(NC(=O)COc2ccc(-n3ccnc3)cc2)c1 | i | i | i | 23 | 24 | i | i | 44
CC(C)CCNC(=O)NC(=O)CN1C(=O)NC2(CCCCC2)C1=O | i | i | i | i | 24 | i | i | i
CCC(C)c1ccc(NC(=O)NCCN2CCCCC2)cc1 (stereo unspecified) | i | i | i | i | 31.9 | i | i | i
O=c1cc(N2CCOCC2)[nH]c(=O)n1-c1ccc(Br)cc1 | i | i | i | i | 24.7 | i | i | i
C[C@H]1CN([C@@H](C)CO)C(=O)c2cc(Br)cnc2O[C@H]1CN(C)C(=O)C1CC1 | i | nt | i | nt | nt | nt | nt | nt
Cc1cccc(C)c1OCC(=O)Nc1cccc(-c2nnc(-c3ccccc3)o2)c1 | i | i | i | i | i | i | nt | nt
CCOc1ccccc1-n1c(C)nc2cc(C(=O)O)ccc21 | i | i | i | i | 28 | i | i | i
O=C1C2C3CC(C(Br)C3Br)C2C(=O)N1c1nccs1 (stereo unspecified) | i | i | i | i | nt | i | nt | nt
O=C(OC1C2CCC1C1CN(CCc3ccccc3)CC12)c1ccccc1 (stereo unspecified) | i | i | i | i | 42 | i | 42 | 24
FC(F)Sc1ccc(NC(=S)NCc2ccccc2)cc1 | i | i | i | i | 46 | i | 37 | 51
CC(C)(CNc1ccc(C(F)(F)F)cc1[N+](=O)[O-])N1CCOCC1 | i | i | i | i | i | i | nt | nt
FC(F)(F)c1cccc(Cn2c3[n+](c4ccc(C(F)(F)F)cc42)CCCCC3)c1 | i | i | i | i | 24 | i | 24 | i
COc1ccc(OC(=O)c2cc3cc(Cl)ccc3oc2=O)cc1 | i | i | i | i | 46 | i | i | i
CC1CCCN(CCCNC(=O)C2CCCN(c3ncnc4c3nc3n4CCCCC3)C2)C1 (stereo unspecified) | i | i | i | i | i | i | nt | nt
N#Cc1c(N)n(Cc2ccccc2)c(=O)c2cc([N+](=O)[O-])ccc12 | i | i | i | i | i | i | nt | nt
O=[N+]([O-])c1nn(-c2ccc3c(c2)OCCO3)n(O)c1=Nc1ccc(Cl)cc1 | i | i | i | i | 28 | i | 34 | i
SMILES | TAAR1 antag | OX1R antag-1 | TAAR1 agonist | CHO parental Ca | GPR7 antag | OX1R antag-2 | GPR7 antag conf | MCHR1 antag
CSc1ccc2c(c1)N(CCC1CCCCN1C)c1ccccc1S2 (stereo unspecified) | i | i | i | i | 42.5 | i | 76.4 | 83.3
COc1ccc2c3c(cccc13)OC2=O | i | i | i | i | i | i | nt | nt
COC(=O)C1=C(C)N(C)C(=NCc2ccc3c(c2)OCO3)NC1c1cccc(Cl)c1 (stereo unspecified) | i | nt | i | nt | nt | nt | nt | nt
CCn1c(SCc2nc(-c3ccccc3)no2)nnc1-c1cccs1 | i | i | i | i | i | i | nt | nt
N#C/C(=N\Nc1ccc(F)cc1)C(=O)C1CC1 | i | i | i | i | i | i | nt | nt
O=C(CN(C(=O)c1csnn1)c1cccc(F)c1)NC1CCCC1 | i | i | i | i | 28 | i | i | i
CNc1cncc(-c2ccc(F)cc2F)n1 | i | nt | i | nt | nt | nt | nt | nt
O=C(CSc1cc(Cl)ccc1Cl)NC1CCCc2ccccc21 (stereo unspecified) | i | i | i | i | i | i | nt | nt
CC(=O)Oc1c(I)cc(I)cc1C(=O)Nc1ccc(Cl)cc1 | i | 79.8 | i | 57.9 | 26.7 | i | i | 61.0
CS(=O)(=O)N1CCN(C(=O)c2cc(-c3cccnc3)nc3ccc(Cl)cc23)CC1 | i | i | i | i | i | i | nt | nt
O=C(Cn1cnc2cc([N+](=O)[O-])ccc2c1=O)N(Cc1ccccc1)C1CCS(=O)(=O)C1 (stereo unspecified) | i | i | i | i | i | i | nt | nt
COc1ccc(CNC(=O)CSc2nnc(C)c(=O)[nH]2)cc1 | i | i | i | i | 25.3 | i | i | i
Cc1cc(N2CCOCC2)nc(NCc2ccccc2)n1 | i | i | 49 | i | 23 | i | 60 | 72
CN(C)Cc1cc(C(C)(C)c2ccccc2)ccc1O | i | nt | i | nt | nt | nt | nt | nt
Cc1cccc(N(CC(=O)N2CCCC2)S(=O)(=O)c2ccccc2)c1 | i | i | i | i | 23 | i | i | i
O=C(N[C@H](C(=O)N1CCC[C@H]1C(=O)NCCc1ccccc1Cl)c1ccccc1)C1CCCC1 | i | nt | i | nt | nt | nt | nt | nt
C=CCn1c(SCc2c(C)noc2C)nc2ccccc2c1=O | i | i | i | i | 26 | i | i | 24
CCC1(C)CC2(CCCN(CCC(O)(c3ccccc3)c3ccccc3)C2)CCO1 (stereo unspecified) | i | i | i | i | 26 | i | i | i
CN(CCO)c1cc(N(C)CCO)c([N+](=O)[O-])cc1[N+](=O)[O-] | i | i | i | i | i | i | nt | nt
COc1ccc2oc(C(=O)NC3CCCCC3)c(C)c2c1 | i | i | i | i | 29 | i | i | 30
CCOC(=O)C1CSCCS(=O)(=O)N1Cc1cccc(F)c1 (stereo unspecified) | i | nt | i | nt | nt | nt | nt | nt
COc1cccc(CN(C)Cc2cc(=O)oc3c(C)c(C)ccc23)c1 | i | nt | i | nt | i | nt | nt | nt

Source: PubChem (The Scripps Research Institute Molecular Screening Center)
